Compound activity (PubChem BioAssay)
RBBP9 inh = inhibitors of human serine hydrolase RBBP9; O75884; recombinant RBBP9, FP-Rh probe fluorescence polarization; inhibition, % at 7.94 µM; hit rate 0.2% among 220,000;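 active means inhibition above the campaign mean of all tested compounds plus 3 SD, cut at about 14% in these data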;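 further: plate controls were DMSO wells with RBBP9 for no effect and wells lacking RBBP9 protein for full effect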
Target sequence (O75884 whole entry, looked up): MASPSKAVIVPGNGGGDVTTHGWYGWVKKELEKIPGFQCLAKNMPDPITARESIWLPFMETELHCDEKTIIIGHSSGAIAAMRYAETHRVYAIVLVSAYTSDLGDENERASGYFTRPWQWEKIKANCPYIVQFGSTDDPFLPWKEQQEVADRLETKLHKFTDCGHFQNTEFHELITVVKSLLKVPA
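Assay system: recombinant human RBBP9; Reagent: Serine-hydrolase probe FP-Rh, 375 nM pre-mixing; Doses: 7.94 µM single dose, 0.794% DMSO; Incubation: 30 min then 45 min, 25 °C; Detection: fluorescence polarization (mP), excitation 525 nm, emission 598 nm; Evaluation: percent inhibition from mP, scaled between DMSO and no-protein wells.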
PAFAH1B2 FP inh = inhibitors of human PAFAH1B2. P68402. recombinant PAFAH1B2, FP-rhodamine activity probe, fluorescence polarization. hit rate 1.2% among 340,000. inhibition, % at 3.39 µM. AID 492953;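 active means inhibition above the mean of all tested compounds plus 3 SD, cut at about 24% in these data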;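 further: 0% = enzyme with DMSO and 100% = wells lacking PAFAH1B2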
Target sequence (P68402 whole entry, looked up): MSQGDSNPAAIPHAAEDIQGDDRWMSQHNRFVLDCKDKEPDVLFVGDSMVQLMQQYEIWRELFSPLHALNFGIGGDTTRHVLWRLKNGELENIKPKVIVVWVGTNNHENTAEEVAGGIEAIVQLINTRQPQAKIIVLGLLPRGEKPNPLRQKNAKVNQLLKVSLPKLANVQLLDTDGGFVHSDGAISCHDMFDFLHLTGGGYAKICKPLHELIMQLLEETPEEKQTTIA
PAFAH1B3 FP inh = PAFAH1B3 (human) inhibition; recombinant PAFAH1B3, FP-rhodamine probe, fluorescence polarization; inhibition, % at 3.39 µM; hit rate 0.28% among 340,000;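 active means inhibition above the screen-wide average of all tested compounds plus 3 SD, cut at about 25% in these data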;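 further: 0% = enzyme with DMSO only and 100% = wells lacking PAFAH1B3 protein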
pPAFAH FP inh = pPAFAH (human) enzyme inhibition; Q13093; recombinant pPAFAH, FP-rhodamine probe fluorescence polarization; inhibition, % at 3.39 µM; hit rate 1.5% among 330,000; AID 463082;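 active means inhibition above the mean inhibition across the screen plus 3 SD, cut at about 25% in these data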;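 further: inhibitors block binding of the rhodamine activity-based probe so polarization drops; 0% = enzyme with DMSO and 100% = wells lacking pPAFAH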
PAFAH2 inh = inhibitors of human PAFAH2; Q99487; AID 492956; hit rate 0.99% among 340,000; recombinant PAFAH2, FP-rhodamine activity probe, fluorescence polarization; inhibition, % at 3.39 µM;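 active means inhibition above the mean over all tested compounds plus 3 SD, cut at about 30% in these data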;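 further: inhibitors block probe labeling of enzyme so polarization drops; 0% = enzyme with DMSO and 100% = wells lacking PAFAH2 protein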
pPAFAH FP conf = confirmation of human plasma PAF acetylhydrolase (pPAFAH) inhibitors; shares compounds with pPAFAH FP inh; recombinant pPAFAH, FP-Rh probe fluorescence polarization; inhibition, % at 3.39 µM; hit rate 72% among 2,300;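 active means mean inhibition of the triplicate above the hit cutoff set for the earlier primary screen, cut at about 25% in these data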;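 further: 0% = enzyme with DMSO and 100% = wells lacking pPAFAH enzyme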
* hit, by the source's call; x = no result shown. Rows were chosen to be rich in hits. Some 2.7% of all compounds tested hit in one or more screens of this group.

SMILES	RBBP9 inh	PAFAH1B2 FP inh	PAFAH1B3 FP inh	pPAFAH FP inh	PAFAH2 inh	pPAFAH FP conf
O=C(O)CCc1ccc(-c2ccc(Cl)cc2)n1Cc1ccco1	-7	13	1	35*	15	16
CCOC(=O)C1CCN(S(=O)(=O)c2c(Cl)ccc3nonc23)CC1	x	7	6	5	5	x
O=C(c1cnn2c(C(F)F)cc(-c3ccccc3)nc12)N1CCCc2ccccc21	-7	3	4	-4	-10	x
O=C(COC(=O)/C=C/c1ccc(Cl)cc1)Nc1ccc2[nH]c(=O)[nH]c2c1	x	-13	-5	-5	-30	x
Cc1ccc(N=Cc2cc(Cc3ccccc3Cl)cc([N+](=O)[O-])c2O)c(O)c1	-5	9	8	48*	12	62*
O=S(=O)(Nc1ccc2c(c1)nc1n2CCN(Cc2ccccc2)C1)c1ccc(F)cc1	-7	6	3	35*	-3	12
CCc1ccc(CNC(=O)CN2C(=O)COc3ccccc32)cc1	0	6	-1	7	7	x
Cc1cc(/C=C(\C#N)C(=O)NCC2CCCO2)c(C)n1-c1ccc(Cl)cc1 (stereo not given)	-6	2	-8	67*	4	69*
COc1cc(/C=N/NC(=O)C(Cc2c[nH]c3ccccc23)NC(=O)OCC(C)C)cc([N+](=O)[O-])c1O (stereo not given)	-2	17	5	37*	9	31*
NC(=O)c1ccc(Oc2ccc(Cl)cc2)c([N+](=O)[O-])c1	-2	13	-1	10	3	x
CCCC1Nc2ccc(C(=O)O)cc2C2C=CCC12 (stereo not given)	7	18	32*	46*	44*	31*
CC(=O)Nc1ccc(-c2nc3ccccc3c(=O)o2)cc1	x	0	5	-6	-5	x
C=C1c2cccc(O)c2C(O)=C2C(=O)[C@]3(O)C(O)=C(C(N)=O)C(=O)[C@@H](N(C)C)[C@@H]3[C@@H](O)[C@H]12	37*	12	18	95*	23	18
Cc1nc(/C(N)=N/OC(=O)c2ccc(Cl)cc2)c(C(F)(F)F)o1	-3	8	7	-3	2	x
O=C1/C(=C/C=C/c2ccco2)SC(=S)N1NS(=O)(=O)c1ccccc1	6	32*	45*	74*	67*	69*
Cc1ccc(SCC(=O)Nc2ccc(-c3nc4ccccc4[nH]3)cc2)cc1	-1	0	8	-3	1	x
CCOC(=O)C(C(=O)OCC)c1cc(Br)c2noc3c2c1C(=O)c1ccccc1-3	-4	7	22	70*	28	11
CCOC(=O)C1CCN(Cc2ccc(OCc3ccccc3)c(OC)c2)CC1	x	1	9	72*	1	-1
O=C(c1ccc(NS(=O)(=O)c2ccccc2)cc1)N1CCN(c2ccccc2)CC1	x	-3	-3	3	-1	x
Cc1ccnc(Nc2nc(-c3ccc(O)c(O)c3)cs2)c1	x	3	18	41*	-8	30*
Cc1cc(C)c(NC(=O)CNC(=O)Cc2sc(C)nc2-c2ccc(F)cc2)c(C)c1	x	5	-9	-1	4	x
CC(C(=O)O)N1C(=O)/C(=C/C=C/c2ccco2)SC1=S (stereo not given)	-9	14	26*	76*	50*	46*
C=CCN1C(=O)C2(/C(=C(\O)c3ccc4c(c3)OCCO4)C(=O)C(=O)N2CCCOC)c2ccccc21 (stereo not given)	2	1	0	-2	4	x
CCOC(=O)C1=C(C)NC(C)=C(C(=O)OCC)C1C(=O)OCC(=O)NC1(C#N)CCCCC1	x	-1	-4	-6	-1	x
Cc1ccc(OCCC(=O)OCC(=O)Nc2ccc(N3CCOCC3)cc2)cc1	x	9	8	20	3	x
SMILES	RBBP9 inh	PAFAH1B2 FP inh	PAFAH1B3 FP inh	pPAFAH FP inh	PAFAH2 inh	pPAFAH FP conf
CN1OC(c2ccccc2)=C(CO)C1c1ccccc1 (stereo not given)	-5	-2	11	0	0	x
COc1ccccc1CN(C)S(=O)(=O)c1cccs1	x	7	0	2	-5	x
O=C(CCCN1C(=O)/C(=C/c2ccco2)SC1=S)Nc1ccccc1C(=O)O	-6	15	5	65*	18	4
O=C(CSc1ccc2nnc(-c3ccccn3)n2n1)Nc1cccc(F)c1	x	-4	10	1	1	x
COc1cccc(CNC(=O)Cn2cc([N+](=O)[O-])cn2)c1	x	4	2	5	-3	x
COc1ccc(OC)c(N2C(=O)[C@@H]3C(c4ccccc4Cl)=NO[C@@H]3C2=O)c1	-2	5	6	38*	21	13
CC1=C(C(=O)Nc2ccc(CC(=O)NCc3ccc(OC(C)C)cc3)cc2)SCCO1	x	5	6	38*	13	19
Oc1ccc(-c2csc(Nc3cccc4ccccc34)n2)cc1O	x	2	7	72*	16	66*
CCC(=O)c1cn(CC(=O)Nc2ccc(OC)cc2)c2ccccc12	x	-1	1	-4	4	x
O=C1CC(=C2c3ccccc3-c3ccccc32)C(=O)N1CCCCN1CCN(c2ccccc2)CC1	1	-1	-4	41*	4	19
C[C@@H](NC(=O)c1nc[nH]c1C(=O)N[C@@H](CCCCNC(=O)OC(C)(C)C)C(=O)OC(C)(C)C)c1ccccc1	-19	7	8	35*	-1	30*
N#CC(C#N)=C(N)/C(C#N)=C/c1cc(O)c(O)c(O)c1	x	33*	39*	39*	35*	60*
COc1ccc(NC(=O)CSc2nc3nc(C)cc(C)c3c(=O)[nH]2)cc1	x	4	1	69*	-1	2
CS(=O)(=O)OCCCCOS(C)(=O)=O	x	2	1	-6	7	x
O=[N+]([O-])c1ccc(N/N=C/c2c[nH]c3ccccc23)cc1	-2	7	10	17	-5	x
N#C/C(=C/c1ccc(O)c(O)c1)c1nc2ccccc2[nH]1	x	45*	58*	63*	62*	79*
COc1cc(N)c(Cl)cc1C(=O)OCC(=O)N1CCCC1	x	2	2	3	-4	x
Cn1ccc2cc(NC(=O)Nc3cccnc3)ccc21	x	5	20	37*	-16	7
O=C(NCCc1ccc2c(c1)OCCO2)c1cccc(S(=O)(=O)N2CCCC2)c1	x	0	9	36*	7	-6
O=C(CC(=O)NN=C1CCCCCC1)NCc1cccnc1	0	-3	9	-3	-4	x
